Measurements as given in ChEMBL document CHEMBL5620404, “New 4-(N-cinnamoylbutyl)aminoacridines as potential multi-stage antiplasmodial leads” (Eur J Med Chem, 2023).
pIC50: −log10 of the molar value. Active and inactive are the calls of the source. No cut-off for these calls is given here.

What was measured:
Plasmodium falciparum [1] = assay: Antiplasmodial activity against Plasmodium falciparum NF54-gexp02-Tom gametocytes infected in human erythrocyte by giemsa staining based light microscopy analysis; format: functional, organism-based
In short: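 NF54-gexp02-Tom line (tdTomato under early gametocyte promoter) grown in group B human erythrocytes, 3% hematocrit, RPMI with 10% human plasma and 2 mM choline chloride, 37 °C, 5% O2/5% CO2/90% N2. Sexual conversion induced by choline removal plus sorbitol synchronization; compounds 0.0048–100 μM present throughout.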

Plasmodium berghei [2] = assay: Antiplasmodial activity against firefly luciferase expressing liver stage Plasmodium berghei infected in human Huh-7 cells assessed as reduction in parasite growth at 1 to 10 uM measured after 48 hrs post infection by […] luminescence assay; format: functional, organism-based; details: dose 1-10 µM
In short: (§1)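 Huh7 cells in supplemented RPMI 1640 seeded the day before; ~1 h before infection, medium switched to infection medium with gentamicin, amphotericin B and compound. Cells then infected with PbGFP-Luccon sporozoites from Anopheles stephensi salivary glands. At 48 h, parasite load read as luciferase luminescence in lysates, normalized to 0.01% DMSO control; IC50 by nonlinear regression.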

Plasmodium falciparum [3] = assay: Antiplasmodial activity against Plasmodium falciparum NF54-gexp02-Tom gametocytes infected in human erythrocyte at 5 uM by giemsa staining based light microscopy analysis relative to control; format: functional
Plasmodium falciparum [4] = assay: Antiplasmodial activity against blood stage chloroquine-sensitive Plasmodium falciparum 3D7 infected in human erythrocyte incubated for 48 hrs by Syto11 staining based flow cytometry analysis; format: functional, organism-based; details: 3D7, Erythrocyte
In short: (§2)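 3D7 asexual parasites grown in group B erythrocytes, 3% hematocrit, RPMI with 0.5% Albumax II and 2 mM L-glutamine, 37 °C, 5% O2/5% CO2/90% N2. Rings synchronized by 5% sorbitol, then exposed 48 h to compounds (0.0000256–10 μM). Syto11 nuclear stain and flow cytometry (488 nm excitation, 530/30 emission). Inhibition scaled to untreated (0%) and chloroquine-treated (100%) cultures; IC50 by sigmoidal fit.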

Plasmodium berghei [5] = assay: Antiplasmodial activity against firefly luciferase expressing liver stage Plasmodium berghei infected in human Huh-7 cells assessed as reduction in parasite growth measured after 48 hrs post infection by […] luminescence assay; format: functional, organism-based; details: Huh-7, 48 h; in short: as §1
Huh-7 = assay: Cytotoxicity against human Huh-7 cells assessed as reduction in cell confluency at 10 uM measured after 48 hrs by Alamar blue staining based analysis relative to control; format: functional; parameters: scale not given: the % may be the effect or the level left
Plasmodium falciparum [6] = assay: Antiplasmodial activity against blood stage chloroquine-sensitive Plasmodium falciparum 3D7 infected in human erythrocyte; format: functional, organism-based; details: 3D7, Erythrocyte; in short: as §2
Plasmodium berghei [7] = assay: Antiplasmodial activity against firefly luciferase expressing liver stage Plasmodium berghei infected in human Huh-7 cells measured after 48 hrs post infection by […] luminescence assay; format: functional, organism-based; details: Huh-7, 48 h; in short: as §1

Compound	pIC50 (Plasmodium falciparum [1])	pIC50 (Plasmodium falciparum [4])	pIC50 (Plasmodium falciparum [6])	Activity (Plasmodium berghei [2])	Activity (Plasmodium falciparum [3])	pIC50 (Plasmodium berghei [5])	Activity (Huh-7)	pIC50 (Plasmodium berghei [7])
COc1cc(NCCCCNC(=O)/C=C/c2ccc(Cl)cc2)c2nc3cc(Cl)ccc3cc2c1	–	–	–	Active	15%	6.00	~75%	–
COc1cc(NCCCCNC(=O)/C=C/c2ccc(C(F)(F)F)cc2)c2nc3cc(Cl)ccc3cc2c1	–	–	–	Active	15%	–	–	–
COc1cc(NCCCCNC(=O)/C=C/c2ccc(Br)cc2)c2nc3cc(Cl)ccc3cc2c1	–	–	–	Active	15%	–	–	–
COc1cc(NCCCCNC(=O)/C=C/c2ccc(N(C)C)cc2)c2nc3cc(Cl)ccc3cc2c1	–	–	–	Active	15%	–	–	–
COc1cc(NCCCCNC(=O)/C=C/c2ccc(C(C)C)cc2)c2nc3cc(Cl)ccc3cc2c1	–	–	–	Active	–	6.89	–	–
COc1cc(NCCCCNC(=O)/C=C/c2ccc(OC)c(OC)c2)c2nc3cc(Cl)ccc3cc2c1	–	–	–	Active	15%	–	–	–
COc1cc(NC(C)CCCN)c2ncccc2c1 (stereo not given) [PRIMAQUINE]	–	–	–	–	–	4.91	–	–

Further lines, with some results ahead:

pIC50 (Plasmodium falciparum [1])	pIC50 (Plasmodium falciparum [4])	pIC50 (Plasmodium falciparum [6])	Compound	Activity (Plasmodium berghei [2])	Activity (Plasmodium falciparum [3])	pIC50 (Plasmodium berghei [5])	Activity (Huh-7)	pIC50 (Plasmodium berghei [7])
6.20	4.97	–	COc1cc(NCCCCNC(=O)/C=C/c2ccc(C)cc2)c2nc3cc(Cl)ccc3cc2c1	Active	>40%	–	–	–
6.28	4.99	–	COc1ccc(/C=C/C(=O)NCCCCNc2cc(OC)cc3cc4ccc(Cl)cc4nc23)cc1	Active	>40%	5.93	~75%	–
5.18	< 4.15	–	COc1cc(NCCCCNC(=O)/C=C/c2ccccc2)c2nc3cc(Cl)ccc3cc2c1	Active	>40%	6.30	~75%	–
–	5.23	–	COc1cc(NCCCCNC(=O)/C=C/c2ccc(F)cc2)c2nc3cc(Cl)ccc3cc2c1	Active	15%	6.05	~75%	–
6.85	5.36	–	COc1cc(NCCCCNC(=O)/C=C/c2cccc(F)c2)c2nc3cc(Cl)ccc3cc2c1	Active	>40%	6.25	~75%	–
4.79	5.42	–	COc1cc(NCCCCNC(=O)/C=C/c2ccc([N+](=O)[O-])cc2)c2nc3cc(Cl)ccc3cc2c1	Active	>40%	5.92	~75%	–
–	–	5.25	COc1cc(NCCCCN)c2nc3cc(Cl)ccc3cc2c1	–	–	–	–	5.65
